# Measured values from ChEMBL document CHEMBL3853327 (J Med Chem, 2016).
# How the values were obtained:
# [1] = Selectivity index, ratio of CC50 for human mock-infected MT4 cells to EC50 for HIV1 3B harboring reverse transcriptase K103N mutant infected in human MT4 cells; assay type: toxicity, cell-based; conditions: MT4 cells (mock-infected for CC50, HIV-1 infected for EC50)
# Procedure, shortened: (§1)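 Selectivity index is CC50/EC50. CC50 is the concentration that reduces OD540 of mock-infected MT-4 cells by 50% in the 5-day MTT assay. EC50 is the 50% protection from virus-induced cytopathicity, measured in parallel on infected wells.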
# [2] = system: Human immunodeficiency virus 1; experiment: Antiviral activity against wild type HIV1 3B harboring reverse transcriptase infected in human MT4 cells assessed as protection against virus induced cytotoxicity after 5 days by MTT assay; assay type: functional, cell-based; conditions: Human immunodeficiency virus 1, 3B, MT4, 120 h
# Procedure, shortened: (§2)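 MTT cytopathicity assay in MT-4 cells (6 × 10^5 cells/mL). Compounds serially diluted 5-fold in triplicate wells, run in parallel on infected and mock-infected cells. Virus added at 100−300 CCID50 per well. Viability read spectrophotometrically at 540 and 690 nm after 5 days, using the median OD of three wells.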
# [3] = Antiviral activity against HIV2 ROD harboring reverse transcriptase infected in human MT4 cells assessed as protection against virus induced cytotoxicity after 5 days by MTT assay; assay type: functional, cell-based, Human immunodeficiency virus type 2 (ISOLATE ROD); conditions: Human immunodeficiency virus 2, MT4, 120 h
# Procedure, shortened: as §2, with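 “wells. EC50 is the concentration giving 50% protection from viral cytopathogenicity.” for “wells.”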
# [4] = Cytotoxicity against human mock-infected MT4 cells assessed as reduction in cell viability after 5 days by MTT assay; assay type: toxicity, cell-based
# Procedure, shortened: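 Mock-infected MT-4 cells (6 × 10^5 cells/mL at seeding) with serial 5-fold compound dilutions in triplicate wells. Viability read by MTT after 5 days, absorbance at 540 and 690 nm, median OD of three wells. CC50 is the concentration reducing OD540 of mock-infected cells by 50%.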
# [5] = Selectivity index, ratio of CC50 for human mock-infected MT4 cells to EC50 for wild type HIV1 3B harboring reverse transcriptase infected in human MT4 cells; assay type: toxicity, cell-based; conditions: MT4 cells (mock-infected for CC50, HIV-1 infected for EC50); procedure, shortened: as §1
# [6] = Selectivity index, ratio of CC50 for human mock-infected MT4 cells to EC50 for HIV1 RES056 harboring reverse transcriptase K103N/Y181C double mutant infected in human MT4 cells; assay type: toxicity, cell-based; conditions: MT4 cells (mock-infected for CC50, HIV-1 infected for EC50); procedure, shortened: as §1
# [7] = system: Human immunodeficiency virus 1; experiment: Antiviral activity against HIV1 3B harboring reverse transcriptase L100I mutant infected in human MT4 cells assessed as protection against virus induced cytotoxicity after 5 days by MTT assay; assay type: functional, cell-based; conditions: Human immunodeficiency virus 1, 3B, MT4, 120 h
# Procedure, shortened: as §2, with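 “wells. EC50 is the concentration giving 50% protection from viral cytopathogenicity.” for “wells.”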
# [8] = system: Human immunodeficiency virus 1; experiment: Antiviral activity against HIV1 3B harboring reverse transcriptase K103N mutant infected in human MT4 cells assessed as protection against virus induced cytotoxicity after 5 days by MTT assay; assay type: functional, cell-based; conditions: Human immunodeficiency virus 1, 3B, MT4, 120 h
# Procedure, shortened: as §2, with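 “wells. EC50 is the concentration giving 50% protection from viral cytopathogenicity.” for “wells.”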
# [9] = system: Human immunodeficiency virus 1; experiment: Antiviral activity against HIV1 3B harboring reverse transcriptase Y181C mutant infected in human MT4 cells assessed as protection against virus induced cytotoxicity after 5 days by MTT assay; assay type: functional, cell-based; conditions: Human immunodeficiency virus 1, 3B, MT4, 120 h; procedure, shortened: as §2
# [10] = system: Human immunodeficiency virus 1; experiment: Antiviral activity against HIV1 3B harboring reverse transcriptase Y188L mutant infected in human MT4 cells assessed as protection against virus induced cytotoxicity after 5 days by MTT assay; assay type: functional, cell-based; conditions: Human immunodeficiency virus 1, 3B, MT4, 120 h
# Procedure, shortened: as §2, with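 “wells. EC50 is the concentration giving 50% protection from viral cytopathogenicity.” for “wells.”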
# [11] = system: Human immunodeficiency virus 1; experiment: Antiviral activity against HIV1 3B harboring reverse transcriptase E138K mutant infected in human MT4 cells assessed as protection against virus induced cytotoxicity after 5 days by MTT assay; assay type: functional, cell-based; conditions: Human immunodeficiency virus 1, 3B, MT4, 120 h
# Procedure, shortened: as §2, with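 “wells. EC50 is the concentration giving 50% protection from viral cytopathogenicity.” for “wells.”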
# [12] = system: Human immunodeficiency virus 1; experiment: Antiviral activity against HIV1 3B harboring reverse transcriptase F227L/V106A double mutant infected in human MT4 cells assessed as protection against virus induced cytotoxicity after 5 days by MTT assay; assay type: functional, cell-based; conditions: Human immunodeficiency virus 1, 3B, MT4, 120 h
# Procedure, shortened: as §2, with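 “wells. EC50 is the concentration giving 50% protection from viral cytopathogenicity.” for “wells.”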
# [13] = Selectivity index, ratio of CC50 for human mock-infected MT4 cells to EC50 for HIV1 3B harboring reverse transcriptase L100I mutant infected in human MT4 cells; assay type: toxicity, cell-based; conditions: MT4 cells (mock-infected for CC50, HIV-1 infected for EC50); procedure, shortened: as §1
# [14] = Selectivity index, ratio of CC50 for human mock-infected MT4 cells to EC50 for HIV1 3B harboring reverse transcriptase Y181C mutant infected in human MT4 cells; assay type: toxicity, cell-based; conditions: MT4 cells (mock-infected for CC50, HIV-1 infected for EC50); procedure, shortened: as §1
# [15] = Selectivity index, ratio of CC50 for human mock-infected MT4 cells to EC50 for HIV1 3B harboring reverse transcriptase Y188L mutant infected in human MT4 cells; assay type: toxicity, cell-based; conditions: MT4 cells (mock-infected for CC50, HIV-1 infected for EC50); procedure, shortened: as §1
# [16] = Selectivity index, ratio of CC50 for human mock-infected MT4 cells to EC50 for HIV1 3B harboring reverse transcriptase E138K mutant infected in human MT4 cells; assay type: toxicity, cell-based; conditions: MT4 cells (mock-infected for CC50, HIV-1 infected for EC50); procedure, shortened: as §1
# [17] = Selectivity index, ratio of CC50 for human mock-infected MT4 cells to EC50 for HIV1 3B harboring reverse transcriptase F227L/V106A double mutant infected in human MT4 cells; assay type: toxicity, cell-based; conditions: MT4 cells (mock-infected for CC50, HIV-1 infected for EC50); procedure, shortened: as §1
# [18] = system: Human immunodeficiency virus 1; experiment: Potency index, ratio of ETV EC50 to compound EC50 for HIV1 3B harboring reverse transcriptase Y181C mutant infected in human MT4 cells; assay type: functional
# [19] = system: Human immunodeficiency virus 1; experiment: Potency index, ratio of ETV EC50 to compound EC50 for HIV1 3B harboring reverse transcriptase YI88L mutant infected in human MT4 cells; assay type: functional
# [20] = system: Human immunodeficiency virus 1; experiment: Potency index, ratio of ETV EC50 to compound EC50 for HIV1 3B harboring reverse transcriptase E138K mutant infected in human MT4 cells; assay type: functional
# [21] = Inhibition of recombinant wild type HIV1 reverse transcriptase using DIG-dUTP/biotin-dUTP/dTTP assessed as suppression of biotin-dUTP incorporation after 1 hr by ELISA; design: species or system Human immunodeficiency virus 1
# Procedure, shortened: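 Recombinant WT HIV-1 RT in a Roche colorimetric kit: template plus DIG-dUTP, biotin-dUTP and dTTP, ±inhibitor, 1 h at 37 °C. Product captured on streptavidin plate 1 h at 37 °C, anti-DIG-POD 1 h at 37 °C, ABTS developed at 25 °C, read at OD405. IC50 is the concentration inhibiting biotin-dUTP incorporation by 50%.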
# [22] = target: Human immunodeficiency virus type 1 reverse transcriptase (Human immunodeficiency virus 1, UniProt Q72547, K103N/Y181C); experiment: Inhibition of recombinant HIV1 reverse transcriptase K103N/Y181C double mutant using DIG-dUTP/biotin-dUTP/dTTP assessed as suppression of biotin-dUTP incorporation after 1 hr by ELISA
# [23] = system: Human immunodeficiency virus 1; experiment: Fold resistance, ratio of IC50 for recombinant HIV1 reverse transcriptase K103N/Y181C double mutant to IC50 for wild type HIV1 reverse transcriptase
# Procedure, shortened: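 Ratio of mutant to WT IC50. Recombinant WT and K103N/Y181C RT were assayed with a kit: template plus DIG-dUTP, biotin-dUTP and dTTP, with or without inhibitor, 1 h at 37 °C. Product was captured on streptavidin, detected with anti-DIG-POD and ABTS, and read at 405 nm. IC50 is the concentration inhibiting biotin-dUTP incorporation by 50%.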
SMILES,selectivity ratio [1],EC50 [2],EC50 [3],CC50 at 120 h [4],selectivity ratio [5],selectivity ratio [6],EC50 [7],EC50 [8],EC50 [9],EC50 [10],EC50 [11],EC50 [12],selectivity ratio [13],selectivity ratio [14],selectivity ratio [15],selectivity ratio [16],selectivity ratio [17],Ratio EC50 [18],Ratio EC50 [19],Ratio EC50 [20],other results
Cc1cc(C#N)cc(C)c1Oc1nc(NC2CCN(Cc3ccc(C(N)=O)cc3)CC2)nc2ccsc12,53800,1.4 nM,> 95400 nM,95400 nM,66900,1110,10.8 nM,1.8 nM,5.3 nM,8.6 nM,4.5 nM,10.7 nM,8760,18100,11100,21300,8860,2,2,2,
COC(=O)c1ccc(CN2CCC(Nc3nc(Oc4c(C)cc(C)cc4C)c4sccc4n3)CC2)cc1,263,15.4 nM,> 24900 nM,24900 nM,1610,5,650 nM,94.6 nM,161 nM,243 nM,39.5 nM,1850 nM,38,154,102,629,13,,,,IC50 [21]: 1240 nM; IC50 [22]: 12300 nM; Ratio IC50 [23]: 9.92
Cc1cc(C)c(Oc2nc(NC3CCN(Cc4ccc(F)cc4)CC3)nc3ccsc23)c(C)c1,130,25.7 nM,> 11900 nM,11900 nM,465,2,1210 nM,91.8 nM,182 nM,715 nM,166 nM,5310 nM,10,66,17,72,2,,,,IC50 [21]: 1230 nM; IC50 [22]: 6570 nM; Ratio IC50 [23]: 5.34
CNS(=O)(=O)c1ccc(CN2CCC(Nc3nc(Oc4c(C)cc(C#N)cc4C)c4sccc4n3)CC2)cc1,2880,1.5 nM,> 4420 nM,4420 nM,2790,136,4.5 nM,1.5 nM,4.8 nM,6.8 nM,6.6 nM,4.1 nM,972,911,647,665,1090,2,2,2,
Cc1cc(C#N)cc(C)c1Oc1nc(NC2CCN(Cc3ccc(NS(C)(=O)=O)cc3)CC2)nc2ccsc12,35700,1.5 nM,> 68300 nM,68300 nM,44200,261,13.6 nM,1.9 nM,6.9 nM,8.2 nM,6.9 nM,32.2 nM,5020,9890,8870,9900,2120,2,2,2,
Cc1cc(C)c(Oc2nc(NC3CCN(Cc4ccncc4)CC3)nc3ccsc23)c(C)c1,777,7.6 nM,> 5650 nM,5650 nM,747,27,56.1 nM,7.3 nM,24.6 nM,37.1 nM,20.9 nM,133 nM,101,230,152,270,42,,,,IC50 [21]: 210 nM; IC50 [22]: 1260 nM; Ratio IC50 [23]: 6
